Measurements taken from publication PMC3919449 (Chemistry & biology, 2013).

Assays:
BE(2)-C cells [1] = test: GE-HTS neuroblastoma differentiation signature in BE; assay type: cell-based; settings: for induction of the differentiation signature (differentiation score): two days of treatment
Method in brief: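 In BE(2)-C cells with 2 nM cisRA as differentiation enhancer, test compound applied at eight concentrations in duplicate for 2 days. Controls were 1 μM cisRA (positive) and DMSO (negative), plus a cisRA dose-response plate per run. GE-HTS gave the differentiation score. AUC: cubic natural spline at 50 points over log dose, trapezoid areas against the mean DMSO score, divided by log-concentration range.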

SH-SY5Y = test: GE-HTS neuroblastoma differentiation signature in SH-SY5Y; assay type: cell-based; settings: second cell line
HDACs 4-9 = test: HDAC activity assay, other HDACs; assay type: biochemical; settings: HDACs 4-9, same concentration range
Method in brief: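 Recombinant full-length HDAC preincubated 3 h with test compound, then fluorogenic substrate at Km: MAZ1600 for HDAC6 (9 μM); MAZ1675 for HDAC4 (10 μM), 5 (40 μM), 7 (22 μM), 8 (282 μM), 9 (26 μM). Trypsin-coupled AMC release read every 5 min; linear-range rate normalized to DMSO (<0.5%); IC50 by unconstrained logistic regression.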

BE(2)-C cells [2] = test: NF-M immunofluorescence, morphologic changes; assay type: cell-based; settings: NF-M labeling
Method in brief: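 BE(2)-C cells treated in duplicate with DMSO vehicle or the test compound for 72 h. Cells washed, fixed in 4% formaldehyde and permeabilized with 0.2% Triton X-100. Stained with monoclonal anti-NF-M and an Alexa Fluor 568 secondary. Mounted in antifade with DAPI counterstain; neurite projections examined.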

[3] = test system: Kelly, LAN-1, BE(2)-C, and SH-SY5Y; test: GE-HTS differentiation signature in four neuroblastoma cell lines; assay type: cell-based; settings: two day and five day time points
Method in brief: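 Cells grown in DMEM with 10% FBS and 1% penicillin-streptomycin with glutamine, then exposed to the test compound over a concentration range for 2 or 5 days. Read-out is GE-HTS: ligation-mediated amplification with fluorescent bead detection of 59 signature genes. Differentiation score is the signature-gene expression divided by mean control-gene expression, summed with weights/signs from cisRA vs DMSO controls. Four replicates; one-way ANOVA with Bonferroni versus DMSO.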

[4] = test system: histone H3 acetylation in BE(2)-C cells; test: Immunoblot for acetylated histone H3; assay type: cell-based; settings: six hours of treatment
Method in brief: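 BE(2)-C cells exposed to the test compound or DMSO for six hours; nuclear extracts then immunoblotted for acetylated histone H3.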

[5] = test system: Kelly, LAN-1, BE(2)-C, and SH-SY5Y; test: ATP-based viability; settings: four neuroblastoma cell lines, five days of treatment
Method in brief: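 Kelly, LAN-1, BE(2)-C and SH-SY5Y grown in DMEM with 10% FBS and 1% penicillin-streptomycin with glutamine, identity confirmed by STR profiling. Cells exposed to test compound over a 9-point concentration range for five days; viability read by ATP luminescence (CellTiter Glo) per manufacturer's instructions.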

Row | SMILES | induction of the differentiation signature (differentiation score) (BE(2)-C cells [1]) | further results
1 | CC1=C(/C=C/C(C)=C/C=C/C(C)=C/C(=O)O)C(C)(C)CCC1 [ATRA, all-trans retinoic acid] | induce the differentiation signature in a dose-dependent manner | 
2 | C[C@H](CO)N1C[C@H](C)[C@H](CN(C)Cc2ccc(C(=O)Nc3ccccc3N)cc2)Oc2c(cccc2N(C)C)C1=O [BRD6332] | greatly dampened differentiation activity | 
3 | C[C@H](CO)N1C[C@H](C)[C@H](CN(C)Cc2ccc(C(=O)Nc3ccccc3N)cc2)Oc2ccc(N(C)C)cc2C1=O [BRD6819] | induced the differentiation signature in a manner similar to BRD8430 | induction of the differentiation signature (SH-SY5Y): confirmed to induce the differentiation signature
4 | C[C@H](CO)N1C[C@H](C)[C@H](CN(C)Cc2ccc(C(=O)Nc3ccccc3N)cc2)Oc2ccc(N(C)C)cc2CC1=O [BRD8430] | significantly inducing the signature at all eight concentrations tested | IC50 for inhibition of the other HDACs (HDACs 4-9): not able to determine IC50 values; morphologic changes consistent with differentiation (BE(2)-C cells [2]): induced morphologic changes, including neurite outgrowth; AUC of the differentiation score across eight concentrations (BE(2)-C cells [1]; two days, eight concentrations): highest AUC value of the 32 compounds evaluated; induction of the differentiation signature [3]: induce the differentiation signature in a concentration-dependent manner; induction of the differentiation signature (SH-SY5Y): confirmed to induce the differentiation signature; histone H3 acetylation [4]: increased histone H3 acetylation in a concentration-dependent manner; viability [5]: reduced the viability
5 | CC(=O)Nc1ccc(C(=O)Nc2ccccc2N)cc1 [CI-994] | significantly induced differentiation at multiple concentrations | 
6 | Nc1ccccc1NC(=O)c1ccc(CNC(=O)OCc2cccnc2)cc1 [MS-275] | significantly induced differentiation at multiple concentrations | 
7 | O=C(CCCCCCC(=O)Nc1ccccc1)NO [Vorinostat, vorinostat] | significantly induced differentiation at multiple concentrations | 
8 | CC1=C(/C=C/C(C)=C/C=C/C(C)=C\C(=O)O)C(C)(C)CCC1 [cisRA, 13-cis retinoic acid] | induce the differentiation signature in a dose-dependent manner | 
